In ChEMBL document CHEMBL1146517, “Scleritodermin A, a cytotoxic cyclic peptide from the lithistid sponge Scleritoderma nodosum” (J Nat Prod, 2004):
Active and inactive are the calls of the source. No cut-off for these calls is given here.

How the values were obtained:
HCT-116 [1] = test: Cytotoxicity against VM46-resistant human HCT116 cells overexpressing P-gp after 72 hrs by MTS assay; format: functional, cell-based; conditions: HCT-116, 72 h
Outline: (§1)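 Cells grown in RPMI 1640 with 5 mM HEPES and 10% FBS; HCT116/VM46 is a multidrug-resistant subline of HCT116. Seeded in microtiter plates, compound added 24 h later as serial dilutions, then 72 h at 37 °C. MTS plus phenazine methosulfate added, absorbance read at 492 nm as viable-cell measure; IC50 reported.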

Bos taurus = species: Bos taurus; test: Inhibition of GTP-induced calf brain tubulin polymerization at 10 uM
Outline: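 Twice-cycled calf brain tubulin in 100 mM MES pH 6.6, 1 mM EGTA, 0.5 mM MgCl2, preincubated with compound. Polymerization started with 500 µM GTP; absorbance at 350 nm read every 36 s in cuvettes held at 37 °C.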

HCT-116 [2] = test: Ratio of IC50 for VM46-resistant human HCT116 cells overexpressing P-gp to IC50 for human HCT116 cells; format: functional
A2780 [3] = test: Cytotoxicity against human A2780 cells after 72 hrs by MTS assay; format: functional, cell-based; conditions: A2780, 72 h; outline: as §1
SK-BR-3 = test: Cytotoxicity against human SKBR3 cells after 72 hrs by MTS assay; format: functional, cell-based; conditions: SK-BR-3, 72 h; outline: as §1
HCT-116 [4] = test: Cytotoxicity against human HCT116 cells after 72 hrs by MTS assay; format: functional, cell-based; conditions: HCT-116, 72 h; outline: as §1
A2780 [5] = test: Induction of apoptosis in human A2780 cells at 1.3 uM after 24 hrs by TUNEL assay; format: functional
Outline: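 A2780 cells seeded in six-well plates, treated the next day for 24 h, then collected. Apoptosis scored by TUNEL assay read by flow cytometry, with doublet discrimination gates during acquisition and analysis; apoptosis expressed as fold induction.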

A2780 [6] = test: Cell cycle arrest in human A2780 cells assessed as accumulation at G2/M phase at 1.3 uM after 24 hrs by flow cytometry analysis; format: functional, cell-based
Outline: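 A2780 cells seeded in six-well plates, compound added next day for 24 h. Cells trypsinized, fixed overnight in 80% ethanol at -20 °C, PBS-washed, stained 1 h at RT with propidium iodide (50 µg/mL) and RNase (10 µg/mL). Flow cytometry; G0/G1, S and G2-M fractions calculated from DNA histograms.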

Row | Structure (SMILES) | IC50 (HCT-116 [1]) [nM] | inhibition (Bos taurus) [%] | Ratio IC50 (HCT-116 [2]) | IC50 (A2780 [3]) [nM] | IC50 (SK-BR-3) [nM] | IC50 (HCT-116 [4]) [nM] | fold change (FC) (A2780 [5]) | Activity (A2780 [6])
1 | CC[C@@H](C)[C@@H]1NC(=O)[C@@H]2CCCN2C(=O)[C@@H](NC(=O)[C@@H]2CCCN2C(=O)[C@@H](COC)NS(=O)(=O)[O-])COC(=O)/C(C)=C\C(C)=C\c2csc(n2)[C@H](Cc2ccc(O)cc2)NC(=O)C1=O.[Na+] [SCLERITODERMIN A] | 5600 | 50 | 2.9 | 940 | 670 | 1900 | 5.5 | Active
2 | CC[C@]1(O)C[C@@H]2CN(CCc3c([nH]c4ccccc34)[C@@](C(=O)OC)(c3cc4c(cc3OC)N(C)[C@H]3[C@@](O)(C(=O)OC)[C@H](OC(C)=O)[C@]5(CC)C=CCN6CC[C@]43[C@@H]65)C2)C1 [VINBLASTINE] | 135 | – | 45 | 5 | 72 | 3 | – | –
